Source: PubChem BioAssay (The Scripps Research Institute Molecular Screening Center)
ASAP1 inh – inhibitors of human ASAP1 ArfGAP activity, primary screen, biochemical, fluorescence polarization; inhibition, % at 16.5 µM; actives 0.19% (n = 360,000); Arf-GAP with SH3 domain, ANK repeat and PH domain-containing protein 1 (Homo sapiens), …; ASAP1-stimulated ARF1 GTP hydrolysis, GDP FP detection; in the data active means inhibition above about 25%;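 further: 0% = vehicle with enzyme and substrate and 100% = no enzyme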
PAFAH2 inh – PAFAH2 enzyme inhibitors, primary screen, biochemical, fluorescence polarization, human; Platelet-activating factor acetylhydrolase 2, cytoplasmic (Homo sapiens), Q99487; actives 0.99% (n = 340,000); inhibition, % at 3.39 µM; recombinant PAFAH2, FP-rhodamine activity probe; AID 492956, 2010;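 active means inhibition above the mean over all tested compounds plus 3 SD, cut at about 30% in these data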;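 further: inhibitors block probe labeling of enzyme so polarization drops; 0% = enzyme with DMSO and 100% = wells lacking PAFAH2 protein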
pPAFAH FP inh – pPAFAH enzyme inhibitors, primary screen, biochemical, fluorescence polarization, human; actives 1.5% (n = 330,000); inhibition, % at 3.39 µM; recombinant pPAFAH, FP-rhodamine probe fluorescence polarization; Platelet-activating factor acetylhydrolase (Homo sapiens), Q13093;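 active means inhibition above the mean inhibition across the screen plus 3 SD, cut at about 25% in these data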;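 further: inhibitors block binding of the rhodamine activity-based probe so polarization drops; 0% = enzyme with DMSO and 100% = wells lacking pPAFAH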
ARFGAP1 inhibitor – inhibitors of rat ARFGAP1 GAP activity, primary screen, biochemical, fluorescence polarization, GDP tracer | ADP-ribosylation factor GTPase-activating protein 1 (Rattus norvegicus), Q62848 | Arfgap1-stimulated ARF1 GTP hydrolysis, GDP FP detection | inhibition, % at 16.5 µM | actives 0.26% (n = 360,000);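 active means inhibition above a per-plate limit, mean inhibition of low control wells plus 3 SD, cut at about 25% in these data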;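 further: 0% = DMSO wells with enzyme and 100% = wells lacking Arfgap1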
Target sequence (Q62848 1-136 limits assumed): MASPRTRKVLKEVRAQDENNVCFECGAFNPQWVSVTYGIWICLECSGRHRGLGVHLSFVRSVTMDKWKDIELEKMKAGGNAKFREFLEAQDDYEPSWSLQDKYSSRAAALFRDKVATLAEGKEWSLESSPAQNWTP
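Repeats: one replicate per compound; assay system: rat Arfgap1 catalytic domain, aa 1-136; times: enzyme reaction 120 min at 25 °C after 20 min preincubation; detection: FP of antibody-bound GDP Alexa 633 tracer, ex 620/em 688 nm; benchmarks: high control wells lacking Arfgap1, low control full reaction with DMSO; reagent: human ARF1(Δ1-17)-GTP substrate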
PAFAH1B2 inh – PAFAH1B2 enzyme inhibitors, primary screen, biochemical, fluorescence polarization, human. Platelet-activating factor acetylhydrolase IB subunit alpha2 (Homo sapiens), P68402. recombinant PAFAH1B2, FP-rhodamine activity probe. inhibition, % at 3.39 µM. actives 1.2% (n = 340,000). AID 492953, 2010;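 active means inhibition above the mean of all tested compounds plus 3 SD, cut at about 24% in these data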;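 further: 0% = enzyme with DMSO and 100% = wells lacking PAFAH1B2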
Target sequence (P68402 whole entry, looked up): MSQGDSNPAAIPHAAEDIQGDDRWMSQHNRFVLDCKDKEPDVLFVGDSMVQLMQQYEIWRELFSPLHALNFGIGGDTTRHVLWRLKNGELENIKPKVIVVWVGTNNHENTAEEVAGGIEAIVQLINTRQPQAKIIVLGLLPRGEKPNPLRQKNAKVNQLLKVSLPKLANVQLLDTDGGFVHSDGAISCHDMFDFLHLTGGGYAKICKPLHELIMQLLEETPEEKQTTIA
PAFAH1B3 inh – PAFAH1B3 enzyme inhibitors, primary screen, biochemical, fluorescence polarization, human; recombinant PAFAH1B3, FP-rhodamine probe; inhibition, % at 3.39 µM; actives 0.28% (n = 340,000);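 active means inhibition above the screen-wide average of all tested compounds plus 3 SD, cut at about 25% in these data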;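 further: 0% = enzyme with DMSO only and 100% = wells lacking PAFAH1B3 protein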
Target sequence (Q15102 whole entry, looked up): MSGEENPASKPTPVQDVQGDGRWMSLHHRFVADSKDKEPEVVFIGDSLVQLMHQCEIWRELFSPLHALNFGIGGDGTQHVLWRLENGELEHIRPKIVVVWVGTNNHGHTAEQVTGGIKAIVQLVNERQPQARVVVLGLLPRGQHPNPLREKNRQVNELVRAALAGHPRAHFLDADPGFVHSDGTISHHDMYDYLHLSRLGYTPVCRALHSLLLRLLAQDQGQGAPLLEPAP
ARFGAP1 confirm – ARFGAP1 inhibitor hit confirmation, biochemical, fluorescence polarization, triplicate; AID 651608, 2012; shares compounds with ARFGAP1 inhibitor; ARFGAP1-stimulated ARF1 GTP hydrolysis, GDP tracer FP; actives 30% (n = 890); inhibition, % at 16.5 µM;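 active means average inhibition over triplicates above the hit cutoff set in the earlier primary screen, cut at about 25% in these data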;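 further: 0% = Arfgap1 plus ARF1-GTP with DMSO and 100% = wells lacking Arfgap1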
Active calls of the source: *; nt = not tested or not shown. Only some compounds are listed: those with a hit (about 2.8% of all), similar ones and a draw of the others.

SMILES | ASAP1 inh | PAFAH2 inh | pPAFAH FP inh | ARFGAP1 inhibitor | PAFAH1B2 inh | PAFAH1B3 inh | ARFGAP1 confirm
CC(C)=CCC/C(C)=C/Cc1c(O)ccc(C(=O)/C=C/c2ccc(O)cc2)c1O | 20 | -8 | 3 | 28* | 0 | -4 | 26*
CCn1c2ccccc2c2cc(NC(=O)c3cc(C)on3)ccc21 | -3 | 0 | 11 | -4 | 0 | 6 | nt
Nc1nonc1-c1nc2ccccc2n1Cc1ccc(Cl)cc1 | 8 | -13 | -8 | 25* | -1 | 9 | 1
O=C(Nc1ccc(Br)cc1Br)Nc1cccc2[nH]c([C@@H]3O[C@H](CO)[C@@H](O)[C@H](O)[C@H]3O)nc12 | -10 | nt | nt | 5 | nt | nt | nt
COc1ccc(/C(C)=N/NC(=O)c2sccc2-n2cccc2)cc1 | 7 | 2 | 10 | 29* | 8 | 10 | 11
S=C(NCc1cccnc1)Nc1cc(Cl)cc(Cl)c1 | 1 | 0 | -4 | 25* | -3 | -2 | 1
Cc1[nH]c2ccccc2c1CC(=O)Nc1ccc(Nc2cccnc2)c(-c2cc(F)cc(F)c2)c1 | 7 | nt | nt | 26* | nt | nt | 18
CC(C)Cn1c(N)c(C(=O)CSc2nc3ncc(Cl)cc3[nH]2)c(=O)n(C)c1=O | 11 | 1 | 0 | 25* | -2 | 0 | 10
Cc1cc(=O)n(C2CCS(=O)(=O)C2)[nH]1 (centres undefined) | -1 | nt | -3 | 29* | nt | nt | -8
CCC(C)C(=O)Nc1nc(C)c(-c2csc(Nc3cc(Cl)ccc3OC)n2)s1 (centres undefined) | 10 | 8 | 13 | 31* | 0 | 7 | 10
O=C(O)C(Cc1ccccc1)N1C(=O)C=CC1=O (centres undefined) | 0 | nt | nt | -7 | nt | nt | nt
O=C1c2ccccc2[C@@H]2C[C@@H](O)[C@H](Nc3ccccc3)CCN12 | 0 | 13 | -1 | -5 | 3 | 7 | nt
CCSc1nnc(Cc2cc(=O)[nH]c(=O)[nH]2)n1-c1ccc(Cl)cc1 | 1 | 7 | -2 | 30* | 0 | 0 | -9
c1ccc2c(N3CCCCC3)ncnc2c1 | -5 | -2 | 5 | 27* | 2 | -1 | -2
CCn1nc(C)cc1-c1nnc(Sc2ncc([N+](=O)[O-])s2)n1C | 1 | 3 | -1 | -3 | 0 | 3 | nt
Cc1ccc(NC(=O)c2cccc(S(=O)(=O)NCc3ccccc3)c2)nc1 | 4 | 4 | -1 | 35* | 5 | 3 | -6
CCCOc1ccc(OCCNC2CCCC2)cc1 | -5 | 6 | 5 | 26* | 9 | 12 | 3
O=C(Nc1ccc(Cl)cc1)OCc1cn(-c2ccc(Cl)cc2)nn1 | 78* | -8 | -2 | 68* | -6 | 2 | 53*
C=CCNc1ccc2c(c1)OC[C@H](CC(C)C)NS2(=O)=O | -6 | nt | nt | 13 | nt | nt | nt
Cc1cccc(C(=O)OCC(=O)N2c3ccccc3CC2C)c1C (centres undefined) | -5 | nt | nt | 5 | nt | nt | nt
COc1cc(NC(=O)c2cccnc2)ccc1-c1cc2ccccc2oc1=O | -8 | nt | 1 | 5 | nt | nt | nt
O=C1c2ccccc2C(Nc2ccc3c(c2)OCCO3)N1c1ccc(Cl)cn1 (centres undefined) | 2 | 1 | 9 | 25* | 7 | 6 | 2
Cc1cc(=O)[nH]c(SCc2ccccc2)n1 | 5 | 3 | -2 | 9 | 0 | 5 | nt
CCOC(=O)C(=O)NCC(c1ccco1)S(=O)(=O)c1cccs1 (centres undefined) | 6 | 0 | 6 | -5 | 5 | 7 | nt
CCCc1ccc(Oc2cn[nH]c2-c2ccc(O)c(C)c2O)cc1 | 14 | 1 | 18 | 27* | 1 | 2 | 31*
SMILES | ASAP1 inh | PAFAH2 inh | pPAFAH FP inh | ARFGAP1 inhibitor | PAFAH1B2 inh | PAFAH1B3 inh | ARFGAP1 confirm
Cc1cccc(NC(=O)CCN2CCC(C)CC2)c1 | 5 | 1 | 6 | 27* | 0 | 0 | -5
COc1cc(C(=O)NC(=S)Nc2ccc3ccccc3c2)cc(OC)c1OC | 4 | nt | nt | 0 | nt | nt | nt
CCOc1ccc(-n2ccc(=O)c(C(=O)Nc3ccc(S(=O)(=O)Nc4nccs4)cc3)n2)cc1 | 11 | 12 | 17 | 3 | 5 | 5 | nt
Cc1cccc(/C=C2/Sc3ccc(C(=O)NCCN4CCCC4)cc3NC2=O)c1 | -1 | -16 | 9 | 7 | 0 | 0 | nt
CCC(=O)Nc1ccc(N2CCN(C(=O)c3ccccc3C)CC2)cc1 | 0 | -2 | 6 | -6 | -6 | -1 | nt
O=C(NCC(c1ccco1)N1CCCCC1)c1ccc(S(=O)(=O)Nc2ccccc2Cl)cc1 (centres undefined) | -7 | 0 | 1 | -7 | -1 | 1 | nt
C=CCc1ccc(O)c(-c2ccc(O)c(CC=C)c2)c1 | 14 | 6 | 7 | 36* | 17 | 6 | 11
CCc1cc(Cn2nc(-c3ccccc3C)cc2C(=O)O)on1 | 14 | -3 | 1 | 2 | 5 | 8 | nt
CNC(=O)[C@@H]1C[C@H]1[C@@H](NC(=O)OCc1ccccc1)c1ccccc1 | 4 | 2 | -1 | 25* | 3 | -5 | 2
Nc1nc2c(C(=O)N3CCCC3)nnn2c2ccccc12 | 13 | nt | nt | 1 | nt | nt | nt
Cc1ccc(S(=O)(=O)Nc2cccc(C(=O)NCCCN3CCOCC3)c2)cc1F | -5 | -1 | 2 | 12 | 4 | 5 | nt
S=C(NCc1ccncc1)Nc1cc(Cl)cc(Cl)c1 | 10 | 0 | -1 | 25* | 5 | 9 | 5
Cc1ccc(S(=O)(=O)N(C)C)cc1NC(=O)COC(=O)C1CCCC1 | -4 | 17 | 7 | 0 | 0 | 7 | nt
NS(=O)(=O)c1ccc(CCNC(=O)CNS(=O)(=O)c2cccc(Br)c2)cc1 | 3 | 19 | 6 | 28* | 6 | 7 | -2
CCCS(=O)(=O)c1nc(S(=O)(=O)c2ccc(C)cc2)c(N2CCN(C)CC2)s1 | 2 | 3 | 5 | 2 | 9 | 6 | nt
N#Cc1c(N)[nH]c(=S)c(C#N)c1-c1ccccc1 | -1 | 11 | 5 | 7 | 9 | 2 | nt
